The record followed here is ChEMBL document CHEMBL1149485, “Structure-activity relationships of uridine 5'-diphosphate analogues at the human P2Y6 receptor” (J Med Chem, 2006).

What all share (type): functional, cell-based
The target in assay [1] is T1, P2Y purinoceptor 6 (Homo sapiens, UniProt Q15077). As to the kind of experiment: Agonist activity at human recombinant P2Y6 receptor expressed in 1321N1 cells assessed as PLC-mediated [3H]IP production. The procedure, abridged: (§1)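 Stable 1321N1 astrocytoma line expressing human P2Y6, grown to confluence and labelled 12 h in serum-free, inositol-free DMEM with 0.4 μCi myo-[3H]inositol. Agonists were added in Hepes pH 7.3 with LiCl for 20 min at 37 °C. The reaction was stopped with ice-cold 50 mM formic acid, neutralised with NH4OH, and [3H]inositol phosphates separated on Dowex AG 1-X8. EC50 came from four-parameter logistic fits; ratio to UDP EC50. Triplicates, ≥3 experiments.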
T1 sequence (Q15077 whole entry): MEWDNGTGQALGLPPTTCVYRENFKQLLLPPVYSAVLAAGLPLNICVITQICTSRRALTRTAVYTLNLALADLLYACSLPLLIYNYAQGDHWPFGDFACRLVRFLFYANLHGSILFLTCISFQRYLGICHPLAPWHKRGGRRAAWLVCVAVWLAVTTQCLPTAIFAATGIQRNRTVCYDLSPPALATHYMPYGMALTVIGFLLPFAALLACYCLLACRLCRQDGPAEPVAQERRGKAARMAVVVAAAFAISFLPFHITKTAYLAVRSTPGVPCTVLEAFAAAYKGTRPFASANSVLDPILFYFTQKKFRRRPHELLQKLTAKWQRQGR

For assay [2], the target named is T1, P2Y purinoceptor 6. As to the kind of experiment: Agonist activity at human recombinant P2Y6 receptor expressed in 1321N1 cells assessed as PLC-mediated [3H]IP production at 10 uM realtive to UDP. The procedure, abridged:
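Human P2Y6 in 1321N1 cells prelabelled with myo-[3H]inositol, then exposed to agonist at 10 μM in Hepes pH 7.3 with LiCl for 20 min at 37 °C. [3H]inositol phosphates were isolated by Dowex anion exchange. Response is expressed as % of the effect of a maximally effective UDP concentration in the same experiment.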

For assay [3], the target named is T2, P2Y purinoceptor 2 (Homo sapiens, UniProt P41231). As to the kind of experiment: Agonist activity at human recombinant P2Y2 receptor expressed in 1321N1 cells assessed as PLC-mediated [3H]IP production relative to UTP.
T2 sequence (P41231 whole entry): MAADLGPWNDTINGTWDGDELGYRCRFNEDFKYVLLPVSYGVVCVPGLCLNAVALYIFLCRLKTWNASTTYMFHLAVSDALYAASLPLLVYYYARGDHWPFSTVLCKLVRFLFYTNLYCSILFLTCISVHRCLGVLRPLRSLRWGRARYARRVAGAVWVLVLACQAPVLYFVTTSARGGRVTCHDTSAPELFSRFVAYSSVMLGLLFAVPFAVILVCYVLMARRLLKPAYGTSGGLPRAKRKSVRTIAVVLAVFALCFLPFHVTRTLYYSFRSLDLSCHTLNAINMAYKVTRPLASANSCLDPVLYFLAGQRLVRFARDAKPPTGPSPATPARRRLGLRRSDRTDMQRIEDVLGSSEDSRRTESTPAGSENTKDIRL
For assay [4], the target named is T1, P2Y purinoceptor 6. Put plainly: Agonist activity at human recombinant P2Y6 receptor expressed in 1321N1 cells assessed as PLC-mediated [3H]IP production relative to UDP. The procedure, abridged: as §1
Assay [5] deals with T3, P2Y purinoceptor 4 (Homo sapiens, UniProt P51582). Put plainly: Agonist activity at human recombinant P2Y4 receptor expressed in 1321N1 cells assessed as PLC-mediated [3H]IP production relative to UTP at 10 uM.
T3 sequence (P51582 whole entry): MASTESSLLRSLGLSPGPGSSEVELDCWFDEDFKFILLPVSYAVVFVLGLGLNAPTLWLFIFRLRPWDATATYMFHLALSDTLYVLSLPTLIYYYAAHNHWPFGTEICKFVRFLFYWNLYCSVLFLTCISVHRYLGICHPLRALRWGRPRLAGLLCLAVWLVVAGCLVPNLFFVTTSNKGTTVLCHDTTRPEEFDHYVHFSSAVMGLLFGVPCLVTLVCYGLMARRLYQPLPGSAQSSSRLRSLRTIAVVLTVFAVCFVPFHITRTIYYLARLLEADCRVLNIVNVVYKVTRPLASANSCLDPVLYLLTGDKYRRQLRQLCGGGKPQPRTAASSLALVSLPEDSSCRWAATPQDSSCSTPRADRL
The target in assay [6] is T3, P2Y purinoceptor 4. As to the kind of experiment: Agonist activity at human recombinant P2Y4 receptor expressed in 1321N1 cells assessed as PLC-mediated [3H]IP production relative to UTP.
Assay [7] deals with T3, P2Y purinoceptor 4. Put plainly: Agonist activity at human recombinant P2Y4 receptor expressed in 1321N1 cells assessed as PLC-mediated [3H]IP production.
For assay [8], the target named is T2, P2Y purinoceptor 2. Put plainly: Agonist activity at human recombinant P2Y2 receptor expressed in 1321N1 cells assessed as PLC-mediated [3H]IP production.

Structures are written as SMILES. Activity calls are given as the source filed them. No cut-off for these calls is given here.

Take `O=c1ccn([C@@H]2O[C@H](COP(=O)(O)OP(=O)(O)O)[C@@H](O)[C@H]2O)c(=O)[nH]1` [URIDINE_DIPHOSPHATE]: the EC50 in assay [1] turned out to be 0.013 µM.

`CCSc1ccn([C@@H]2O[C@H](COP(=O)(O)OP(=O)(O)O)[C@@H](O)[C@H]2O)c(=O)n1`: the EC50 in assay [1] was determined as 0.28 µM.

As to `O=c1ccn([C@@H]2O[C@H](COP(=O)(O)OP(=O)(O)OC[C@H]3O[C@@H](n4ccc(=O)[nH]c4=O)[C@H](O)[C@@H]3O)[C@@H](O)[C@H]2O)c(=O)[nH]1`, in assay [1], the EC50 turned out to be 2.3 µM.

With `O=c1ccn([C@@H]2O[C@@]3(COP(=O)(O)OP(=O)(O)O)C[C@H]3[C@H]2O)c(=O)[nH]1`, in assay [1], the concentration giving a half-maximal response (EC50) is 3.5 µM.

Consider `O=C(O)CCSc1ccn([C@@H]2O[C@H](COP(=O)(O)OP(=O)(O)O)[C@@H](O)[C@H]2O)c(=O)n1`, for which the EC50 in assay [1] turned out to be 1.1 µM.

As for `O=c1nc(SCc2ccccc2)ccn1[C@@H]1O[C@H](COP(=O)(O)OP(=O)(O)OC[C@H]2O[C@@H](n3ccc(SCc4ccccc4)nc3=O)[C@H](O)[C@@H]2O)[C@@H](O)[C@H]1O`, the Efficacy in assay [2] is under 50%.

Take `O=c1ccn([C@]23CC2[C@H](COP(=O)(O)OP(=O)(O)O)[C@@H](O)C3)c(=O)[nH]1` (some centres undefined): the EC50 in assay [1] was 0.23 µM.

`Nc1ncnc2c1ncn2[C@@H]1O[C@H](COP(=O)(O)OP(=O)(O)O)[C@@H](O)[C@H]1O` [ADENOSINE DIPHOSPHATE]: the Ratio EC50 in assay [3] is 1.7; in assay [4], over 7000. Moreover, the concentration for a half-maximal effect (EC50) in assay [1] was 65 µM. Further, in assay [5], the result was inactive.

With `C=CCSc1ccn([C@@H]2O[C@H](COP(=O)(O)OP(=O)(O)O)[C@@H](O)[C@H]2O)c(=O)n1`, the EC50 in assay [1] was determined as 0.56 µM.

With `CSc1ccn([C@@H]2O[C@H](COP(=O)(O)OP(=O)(O)O)[C@@H](O)[C@H]2O)c(=O)n1`, in assay [1], the EC50 was found to be 2.3 µM.

Turning to `O=C(O)CCCSc1ccn([C@@H]2O[C@H](COP(=O)(O)OP(=O)(O)O)[C@@H](O)[C@H]2O)c(=O)n1`, the half-maximal effective concentration (EC50) in assay [1] turned out to be 8.8 µM.

As for `CCCCCCSc1ccn([C@@H]2O[C@H](COP(=O)(O)OP(=O)(O)O)[C@@H](O)[C@H]2O)c(=O)n1`, in assay [1], the EC50 came to 4.9 µM.

With `O=c1nc(SCc2ccccc2)ccn1[C@@H]1O[C@H](COP(=O)(O)OP(=O)(O)O)[C@@H](O)[C@H]1O`, the EC50 in assay [1] amounted to 0.8 µM.

For the compound `O=C(O)CSc1ccn([C@@H]2O[C@H](COP(=O)(O)OP(=O)(O)O)[C@@H](O)[C@H]2O)c(=O)n1`, the EC50 in assay [1] was 1.7 µM.

Consider `O=c1ccn([C@@H]2O[C@H](COP(=O)(O)OP(=O)(O)O)[C@@H](O)[C@@H]2F)c(=O)[nH]1`, for which the Ratio EC50 in assay [3] worked out at 11; in assay [4] it was 420; in assay [6] it was 7.1. Also, the concentration giving a half-maximal response (EC50) in assay [1] is 5.5 µM.

Consider `NC(=O)CSc1ccn([C@@H]2O[C@H](COP(=O)(O)OP(=O)(O)O)[C@@H](O)[C@H]2O)c(=O)n1`, for which the EC50 in assay [1] was found to be 18 µM.

With `O=c1[nH]c(=S)ccn1[C@@H]1O[C@H](COP(=O)(O)OP(=O)(O)O)[C@@H](O)[C@H]1O`, the Ratio EC50 in assay [3] came out at 0.53; in assay [4], 6; in assay [6] it was 0.32. Besides, the half-maximal effective concentration (EC50) in assay [1] amounted to 0.08 µM.

Regarding `O=c1ccn([C@@H]2C3C[C@@]3(COP(=O)(O)OP(=O)(O)O)[C@@H](O)[C@H]2O)c(=O)[nH]1` (some centres undefined), the Ratio EC50 in assay [3] was 2; in assay [4], over 7000; in assay [6], 1.7.

Regarding `Cn1c(=O)ccn([C@@H]2O[C@H](COP(=O)(O)OP(=O)(O)O)[C@@H](O)[C@H]2O)c1=O`, the values for the Ratio EC50 in assay [3], in assay [4] and in assay [6] were 24, 250 and 47, respectively. In assay [1], the EC50 worked out at 3.3 µM.

Regarding `[N-]=[N+]=N[C@@H]1[C@H](O)[C@@H](COP(=O)(O)OP(=O)(O)O)O[C@H]1n1ccc(=O)[nH]c1=O`, the Ratio EC50 in assay [3] is 100; in assay [4] it was 120; in assay [6] it was 15. Further, the concentration for a half-maximal effect (EC50) in assay [1] came to 1.5 µM.

For the compound `Nc1ccn([C@@H]2O[C@H](COP(=O)(O)OP(=O)(O)O)[C@@H](O)[C@H]2O)c(=O)n1`, the values for the Ratio EC50 in assay [3] and in assay [4] were 110 and 1000, respectively. The EC50 in assay [1] was 88 µM. For the same compound, the result in assay [5] was inactive.

For `O=c1ccn([C@@H]2O[C@H](COP(=O)(O)OP(=O)(O)O)C[C@H]2O)c(=O)[nH]1`, the concentration for a half-maximal effect (EC50) worked out at 3.1 µM in assay [7], 0.81 µM in assay [8] and 2.5 µM in assay [1]. Further, the Ratio EC50 is 17 in assay [3], 190 in assay [4] and 42 in assay [6].

As to `CCSc1ccn([C@@H]2O[C@H](COP(=O)(O)OP(=O)(O)OC[C@H]3O[C@@H](n4ccc(SCC)nc4=O)[C@H](O)[C@@H]3O)[C@@H](O)[C@H]2O)c(=O)n1`, in assay [2], the Efficacy was under 50%.

Regarding `O=c1ccn([C@@H]2O[C@H](COP(=O)(O)OP(=O)(O)O)[C@@H](O)[C@H]2O)c(=S)[nH]1`, the Ratio EC50 was 0.71 in assay [3], 4 in assay [4] and 4.8 in assay [6]. Besides, the EC50 in assay [1] was 0.06 µM.

Regarding `O=c1[nH]c(=O)n([C@@H]2O[C@H](COP(=O)(O)OP(=O)(O)O)[C@@H](O)[C@H]2O)cc1I`, the Ratio EC50 amounted to 17 in assay [3], 1.1 in assay [4] and 55 in assay [6]. Further, the concentration for a half-maximal effect (EC50) in assay [1] came to 0.015 µM.

As to `Nc1nc2c(ncn2[C@@H]2O[C@H](COP(=O)(O)OP(=O)(O)O)[C@@H](O)[C@H]2O)c(=O)[nH]1`, the values for the Ratio EC50 in assay [3], in assay [4] and in assay [6] were 54, 500 and 90, respectively. In addition, the EC50 in assay [1] is 45 µM.

On to `N[C@@H]1[C@H](O)[C@@H](COP(=O)(O)OP(=O)(O)O)O[C@H]1n1ccc(=O)[nH]c1=O`, for which the Ratio EC50 is 1.3 in assay [3], 300 in assay [4] and 16 in assay [6]. The EC50 in assay [1] amounted to 3.9 µM.

For orientation: EC50 means the concentration needed to bring the measured effect to its halfway point.
